Results taken from ChEMBL document CHEMBL3098130, “Discovery of Novel Putative Inhibitors of UDP-GlcNAc 2-Epimerase as Potent Antibacterial Agents” (ACS Med Chem Lett, 2013).
In brackets after ≈: the same amount, converted by molar mass.

Experiments:
Format in all cases: functional
[1] = system: Bacillus anthracis; assay: Antibacterial activity against Bacillus anthracis Sterne assessed as growth inhibition at 10 uM measured every 2 mins for 16 to 20 hrs by spectramax 96-well plate reader analysis; details: read-out: GI
[2] = system: Staphylococcus aureus; assay: Antibacterial activity against methicillin-resistant Staphylococcus aureus assessed as growth inhibition at 10 uM measured every 2 mins for 16 to 20 hrs by spectramax 96-well plate reader analysis; details: read-out: GI
[3] = system: Staphylococcus aureus; assay: Antibacterial activity against methicillin-resistant Staphylococcus aureus assessed as growth inhibition at 30 uM measured every 2 mins for 16 to 20 hrs by spectramax 96-well plate reader analysis; details: read-out: GI
[4] = system: Bacillus anthracis; assay: Antibacterial activity against Bacillus anthracis Sterne assessed as growth inhibition at 30 uM measured every 2 mins for 16 to 20 hrs by spectramax 96-well plate reader analysis; details: read-out: GI
[5] = system: Staphylococcus aureus; assay: Antibacterial activity against methicillin-resistant Staphylococcus aureus assessed as growth inhibition at 3 uM measured every 2 mins for 16 to 20 hrs by spectramax 96-well plate reader analysis; details: read-out: GI
[6] = system: Bacillus anthracis; assay: Antibacterial activity against Bacillus anthracis Sterne assessed as growth inhibition at 3 uM measured every 2 mins for 16 to 20 hrs by spectramax 96-well plate reader analysis; details: read-out: GI
[7] = system: Bacillus subtilis; assay: Antibacterial activity against Bacillus subtilis 19659 assessed as growth inhibition measured for 3 days by broth microdilution method
Summary of the method: (§1)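 MIC by broth microdilution against a panel of Gram-positive and Gram-negative strains (ATCC-type numbers where given). Run in triplicate on three different days.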

[8] = system: Staphylococcus aureus; assay: Antibacterial activity against Staphylococcus aureus 13709 assessed as growth inhibition measured for 3 days by broth microdilution method; summary of the method: as §1
[9] = Bacillus subtilis, 19659, 72 h, read-out: MIC
[10] = Staphylococcus aureus, 13709, 72 h, read-out: MIC

| Compound | inhibition of growth at 10 µM [1] | inhibition of growth at 10 µM [2] | inhibition of growth at 30 µM [3] | inhibition of growth at 30 µM [4] | inhibition of growth at 3 µM [5] | inhibition of growth at 3 µM [6] | MIC [7, 9] | MIC [8, 10] | MIC [7] | MIC [8] |
| --- | --- | --- | --- | --- | --- | --- | --- | --- | --- | --- |
| O=C(O)C(Cc1ccccc1)N1C(=O)/C(=C\c2ccc(-c3cccc(Cl)c3)o2)NC1=S (stereo not given) | 0% | 0% | 10% | 90% | 0% | 10% | – | – | – | – |
| O=C(O)C(Cc1ccccc1)N1C(=O)/C(=C\c2ccc(-c3ccc(Br)cc3)o2)NC1=S (stereo not given) | 100% | 90% | 90% | 100% | 10% | 70% | – | – | – | – |
| O=C(O)C(Cc1ccccc1)N1C(=O)/C(=C\c2ccc(-c3ccc(I)cc3)o2)NC1=S (stereo not given) | 100% | 90% | 90% | 100% | 0% | 50% | – | – | – | – |
| O=C(O)C(Cc1ccccc1)N1C(=O)/C(=C\c2ccc(-c3ccc(OC(F)(F)F)cc3)o2)NC1=S (stereo not given) | 100% | 10% | 100% | 100% | 0% | 10% | – | – | – | – |
| O=C(O)C(Cc1ccccc1)N1C(=O)/C(=C\c2ccc(-c3ccc(Cl)c(Cl)c3)s2)NC1=S (stereo not given) | 110% | 10% | 40% | 90% | 10% | 0% | – | – | – | – |
| O=C(O)C(Cc1ccccc1)N1C(=O)/C(=C\c2ccc(-c3ccc(Cl)c(Cl)c3)o2)NC1=S (stereo not given) | 110% | 90% | 100% | 110% | 20% | 110% | – | – | – | – |
| O=C(O)C(Cc1ccccc1)N1C(=O)/C(=C\c2ccc(-c3ccc(Br)c(Cl)c3)s2)NC1=S (stereo not given) | 10% | 10% | 0% | 90% | – | 20% | – | – | – | – |
| O=C(O)C(Cc1ccccc1)N1C(=O)/C(=C\c2ccc(-c3ccc(Br)c(Cl)c3)o2)NC1=S (stereo not given) | 100% | 100% | 100% | 100% | 20% | 100% | – | – | – | – |
| O=C(O)C(Cc1ccccc1)N1C(=O)/C(=C\c2ccc(-c3cc(Cl)cc(Cl)c3)o2)NC1=S (stereo not given) | 0% | 10% | 90% | 100% | 0% | 0% | – | – | – | – |
| COc1ccc(-c2ccc(/C=C3/NC(=S)N(C(Cc4ccccc4)C(=O)O)C3=O)o2)cc1Cl (stereo not given) | 30% | 10% | 80% | 100% | 10% | 0% | – | – | – | – |
| COc1ccc(-c2ccc(/C=C3/NC(=S)N(C(Cc4ccccc4)C(=O)O)C3=O)s2)cc1 (stereo not given) | 0% | 10% | 20% | 100% | 0% | 0% | – | – | – | – |
| O=C(O)C(Cc1ccccc1)N1C(=O)/C(=C\c2ccc(-c3ccc(F)cc3)s2)NC1=S (stereo not given) | 10% | 20% | 50% | 100% | 20% | 0% | – | – | – | – |
| O=C(O)C(Cc1ccccc1)N1C(=O)/C(=C\c2ccc(-c3ccc(Cl)cc3)s2)NC1=S (stereo not given) | 100% | 0% | 90% | 100% | 0% | 0% | – | – | – | – |
| O=C(O)C(Cc1ccccc1)N1C(=O)/C(=C\c2ccc(-c3ccc(Br)cc3)s2)NC1=S (stereo not given) | 100% | 90% | 90% | 100% | 20% | 80% | – | – | – | – |
| O=C1NC(=S)NC(=O)C1=Cc1ccc(-c2ccc(Br)c(Cl)c2)o1 | – | – | – | 96.6% | – | – | – | – | – | – |
| O=C1Nc2ccccc2/C1=C1/SC(=S)N(C(Cc2ccccc2)C(=O)O)C1=O (stereo not given) | – | – | – | 99.7% | – | – | – | – | – | – |
| O=C(O)[C@@H](Cc1ccccc1)N1C(=O)/C(=C/c2ccc(-c3ccc(Cl)c(Cl)c3)o2)NC1=S | – | – | – | – | – | – | 6.8 µM (≈ 3.31 µg/mL) | 6.8 µM (≈ 3.31 µg/mL) | – | – |
| O=C(O)[C@H](Cc1ccccc1)N1C(=O)/C(=C/c2ccc(-c3ccc(Cl)c(Cl)c3)o2)NC1=S | – | – | – | – | – | – | 6.8 µM (≈ 3.31 µg/mL) | 6.8 µM (≈ 3.31 µg/mL) | – | – |
| CCC(C(=O)O)N1C(=O)/C(=C\c2ccc(-c3ccc(Cl)c(Cl)c3)o2)NC1=S (stereo not given) | 100% | 0% | 90% | 90% | 0% | 0% | – | – | – | – |
| NC(=O)C(Cc1ccccc1)N1C(=O)/C(=C\c2ccc(-c3ccc(Cl)c(Cl)c3)o2)NC1=S (stereo not given) | 90% | 30% | 60% | 90% | 0% | 20% | – | – | – | – |
| CCOC(=O)C(Cc1ccccc1)N1C(=O)/C(=C\c2ccc(-c3ccc(Cl)c(Cl)c3)o2)NC1=S (stereo not given) | 50% | 0% | 0% | 0% | – | – | – | – | – | – |
| N#CNC(=O)C(Cc1ccccc1)N1C(=O)/C(=C\c2ccc(-c3ccc(Cl)c(Cl)c3)o2)NC1=S (stereo not given) | 100% | 0% | 100% | 100% | 0% | 0% | – | – | – | – |
| CS(=O)(=O)NC(=O)C(Cc1ccccc1)N1C(=O)/C(=C\c2ccc(-c3ccc(Cl)c(Cl)c3)o2)NC1=S (stereo not given) | 100% | 30% | 60% | 90% | 0% | 40% | – | – | – | – |
| O=C(NS(=O)(=O)C(F)(F)F)C(Cc1ccccc1)N1C(=O)/C(=C\c2ccc(-c3ccc(Cl)c(Cl)c3)o2)NC1=S (stereo not given) | 100% | 80% | 90% | 100% | 0% | 70% | – | – | – | – |
| CCC(C(=O)NS(C)(=O)=O)N1C(=O)/C(=C\c2ccc(-c3ccc(Cl)c(Cl)c3)o2)NC1=S (stereo not given) | 0% | 0% | 0% | 20% | 0% | 10% | – | – | – | – |
| O=C(O)[C@@H](Cc1ccccc1)N1C(=O)/C(=C\c2ccc(-c3ccc(Cl)c(Cl)c3)o2)NC1=S | – | – | – | – | – | – | 6.8 µM (≈ 3.31 µg/mL) | 6.8 µM (≈ 3.31 µg/mL) | – | – |
| O=C(O)[C@H](Cc1ccccc1)N1C(=O)/C(=C\c2ccc(-c3ccc(Cl)c(Cl)c3)o2)NC1=S | – | – | – | – | – | – | – | – | 6.8 µM (≈ 3.31 µg/mL) | 6.8 µM (≈ 3.31 µg/mL) |
| O=C(O)C(Cc1ccccc1)N1C(=O)/C(=C\c2ccc(-c3ccccc3)o2)NC1=S (stereo not given) | 10% | 10% | 10% | 20% | 0% | 0% | – | – | – | – |
| O=C(O)C(Cc1ccccc1)N1C(=O)/C(=C\c2ccc(-c3ccc(Cl)cc3)o2)NC1=S (stereo not given) | 70% | 20% | 90% | 100% | 10% | 0% | – | – | – | – |
